System: Escherichia coli
Experiment: Antibacterial activity against Escherichia coli JM109 measured after 24 hrs by two-fold serial dilution method
Assay type: functional
Settings: JM109, 24 h
In short: (§1)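 MIC by two-fold serial broth microdilution in 96-well plates, following NCCLS recommendations. Chloromycin, norfloxacin and fluconazole serve as reference drugs. The MIC is read as the lowest concentration that inhibits growth, in µg/mL.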

SMILES	MIC [mg/L]
COc1ccc2cc3[n+](cc2c1OCc1nc2ccccc2n1Cc1ccc(Cl)cc1)CCc1cc2c(cc1-3)OCO2.[Cl-]	2
COc1ccc2cc3[n+](cc2c1OCc1nc2ccccc2n1Cc1ccc([N+](=O)[O-])cc1)CCc1cc2c(cc1-3)OCO2.[Cl-]	32
CCCn1c(COc2c(OC)ccc3cc4[n+](cc23)CCc2cc3c(cc2-4)OCO3)nc2ccccc21.[Cl-]	256
COc1ccc2cc3[n+](cc2c1OCc1nc2ccccc2n1Cc1ccccc1F)CCc1cc2c(cc1-3)OCO2.[Cl-]	128
CCCCCCCCCCCCCCCCCCn1c(COc2c(OC)ccc3cc4[n+](cc23)CCc2cc3c(cc2-4)OCO3)nc2ccccc21.[Cl-]	512

System: Staphylococcus aureus
Experiment: Antibacterial activity against Staphylococcus aureus ATCC 25923 measured after 24 hrs by two-fold serial dilution method
Assay type: functional
Settings: ATCC 25923, 24 h
In short: as §1

SMILES	MIC [mg/L]
COc1ccc2cc3[n+](cc2c1OCc1nc2ccccc2n1Cc1ccc(Cl)cc1)CCc1cc2c(cc1-3)OCO2.[Cl-]	32
COc1ccc2cc3[n+](cc2c1OCc1nc2ccccc2n1Cc1ccc([N+](=O)[O-])cc1)CCc1cc2c(cc1-3)OCO2.[Cl-]	64
CCCn1c(COc2c(OC)ccc3cc4[n+](cc23)CCc2cc3c(cc2-4)OCO3)nc2ccccc21.[Cl-]	128
COc1ccc2cc3[n+](cc2c1OCc1nc2ccccc2n1Cc1ccccc1F)CCc1cc2c(cc1-3)OCO2.[Cl-]	2
CCCCCCCCCCCCCCCCCCn1c(COc2c(OC)ccc3cc4[n+](cc23)CCc2cc3c(cc2-4)OCO3)nc2ccccc21.[Cl-]	512

System: Pseudomonas aeruginosa
Experiment: Antibacterial activity against Pseudomonas aeruginosa measured after 24 hrs by two-fold serial dilution method
Assay type: functional
Settings: not given
In short: as §1

SMILES	MIC [mg/L]
COc1ccc2cc3[n+](cc2c1OCc1nc2ccccc2n1Cc1ccc(Cl)cc1)CCc1cc2c(cc1-3)OCO2.[Cl-]	512
COc1ccc2cc3[n+](cc2c1OCc1nc2ccccc2n1Cc1ccc([N+](=O)[O-])cc1)CCc1cc2c(cc1-3)OCO2.[Cl-]	512
CCCn1c(COc2c(OC)ccc3cc4[n+](cc23)CCc2cc3c(cc2-4)OCO3)nc2ccccc21.[Cl-]	64
COc1ccc2cc3[n+](cc2c1OCc1nc2ccccc2n1Cc1ccccc1F)CCc1cc2c(cc1-3)OCO2.[Cl-]	512
CCCCCCCCCCCCCCCCCCn1c(COc2c(OC)ccc3cc4[n+](cc23)CCc2cc3c(cc2-4)OCO3)nc2ccccc21.[Cl-]	512

System: Salmonella typhi
Experiment: Antibacterial activity against Salmonella typhi measured after 24 hrs by two-fold serial dilution method
Assay type: functional, Salmonella enterica subsp. enterica serovar Typhi
Settings: Salmonella enterica
In short: (§2)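 Two-fold serial dilution in 96-well microtest plates following NCCLS guidance (micro broth dilution). Chloromycin and norfloxacin serve as positive controls. MIC is reported in µg/mL.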

SMILES	MIC [mg/L]
COc1ccc2cc3[n+](cc2c1OCc1nc2ccccc2n1Cc1ccc(Cl)cc1)CCc1cc2c(cc1-3)OCO2.[Cl-]	2
COc1ccc2cc3[n+](cc2c1OCc1nc2ccccc2n1Cc1ccc([N+](=O)[O-])cc1)CCc1cc2c(cc1-3)OCO2.[Cl-]	256
CCCn1c(COc2c(OC)ccc3cc4[n+](cc23)CCc2cc3c(cc2-4)OCO3)nc2ccccc21.[Cl-]	4
COc1ccc2cc3[n+](cc2c1OCc1nc2ccccc2n1Cc1ccccc1F)CCc1cc2c(cc1-3)OCO2.[Cl-]	4
CCCCCCCCCCCCCCCCCCn1c(COc2c(OC)ccc3cc4[n+](cc23)CCc2cc3c(cc2-4)OCO3)nc2ccccc21.[Cl-]	256

System: Micrococcus luteus
Experiment: Antibacterial activity against Micrococcus luteus ATCC 4698 measured after 24 hrs by two-fold serial dilution method
Assay type: functional
Settings: NCTC 2665, 24 h
In short: as §1

SMILES	MIC [mg/L]
COc1ccc2cc3[n+](cc2c1OCc1nc2ccccc2n1Cc1ccc(Cl)cc1)CCc1cc2c(cc1-3)OCO2.[Cl-]	8
COc1ccc2cc3[n+](cc2c1OCc1nc2ccccc2n1Cc1ccc([N+](=O)[O-])cc1)CCc1cc2c(cc1-3)OCO2.[Cl-]	32
CCCn1c(COc2c(OC)ccc3cc4[n+](cc23)CCc2cc3c(cc2-4)OCO3)nc2ccccc21.[Cl-]	32
COc1ccc2cc3[n+](cc2c1OCc1nc2ccccc2n1Cc1ccccc1F)CCc1cc2c(cc1-3)OCO2.[Cl-]	8
CCCCCCCCCCCCCCCCCCn1c(COc2c(OC)ccc3cc4[n+](cc23)CCc2cc3c(cc2-4)OCO3)nc2ccccc21.[Cl-]	512

System: Bacillus subtilis
Experiment: Antibacterial activity against Bacillus subtilis measured after 24 hrs by two-fold serial dilution method
Assay type: functional
Settings: not given
In short: as §1

SMILES	MIC [mg/L]
COc1ccc2cc3[n+](cc2c1OCc1nc2ccccc2n1Cc1ccc(Cl)cc1)CCc1cc2c(cc1-3)OCO2.[Cl-]	512
COc1ccc2cc3[n+](cc2c1OCc1nc2ccccc2n1Cc1ccc([N+](=O)[O-])cc1)CCc1cc2c(cc1-3)OCO2.[Cl-]	512
CCCn1c(COc2c(OC)ccc3cc4[n+](cc23)CCc2cc3c(cc2-4)OCO3)nc2ccccc21.[Cl-]	64
COc1ccc2cc3[n+](cc2c1OCc1nc2ccccc2n1Cc1ccccc1F)CCc1cc2c(cc1-3)OCO2.[Cl-]	256
CCCCCCCCCCCCCCCCCCn1c(COc2c(OC)ccc3cc4[n+](cc23)CCc2cc3c(cc2-4)OCO3)nc2ccccc21.[Cl-]	512

System: not listed separately
Experiment: Antifungal activity against Saccharomyces cerevisiae measured after 24 hrs by two-fold serial dilution method
Assay type: functional
Settings: not given
In short: as §1

SMILES	MIC80 [mg/L]
COc1ccc2cc3[n+](cc2c1OCc1nc2ccccc2n1Cc1ccc(Cl)cc1)CCc1cc2c(cc1-3)OCO2.[Cl-]	512
COc1ccc2cc3[n+](cc2c1OCc1nc2ccccc2n1Cc1ccc([N+](=O)[O-])cc1)CCc1cc2c(cc1-3)OCO2.[Cl-]	128
CCCn1c(COc2c(OC)ccc3cc4[n+](cc23)CCc2cc3c(cc2-4)OCO3)nc2ccccc21.[Cl-]	512
COc1ccc2cc3[n+](cc2c1OCc1nc2ccccc2n1Cc1ccccc1F)CCc1cc2c(cc1-3)OCO2.[Cl-]	128
CCCCCCCCCCCCCCCCCCn1c(COc2c(OC)ccc3cc4[n+](cc23)CCc2cc3c(cc2-4)OCO3)nc2ccccc21.[Cl-]	512

System: not listed separately
Experiment: Antifungal activity against Candida utilis measured after 24 hrs by two-fold serial dilution method
Assay type: functional
Settings: Cyberlindnera jadinii
In short: as §1

SMILES	MIC80 [mg/L]
COc1ccc2cc3[n+](cc2c1OCc1nc2ccccc2n1Cc1ccc(Cl)cc1)CCc1cc2c(cc1-3)OCO2.[Cl-]	4
COc1ccc2cc3[n+](cc2c1OCc1nc2ccccc2n1Cc1ccc([N+](=O)[O-])cc1)CCc1cc2c(cc1-3)OCO2.[Cl-]	32
CCCn1c(COc2c(OC)ccc3cc4[n+](cc23)CCc2cc3c(cc2-4)OCO3)nc2ccccc21.[Cl-]	16
COc1ccc2cc3[n+](cc2c1OCc1nc2ccccc2n1Cc1ccccc1F)CCc1cc2c(cc1-3)OCO2.[Cl-]	4
CCCCCCCCCCCCCCCCCCn1c(COc2c(OC)ccc3cc4[n+](cc23)CCc2cc3c(cc2-4)OCO3)nc2ccccc21.[Cl-]	128

System: Proteus vulgaris
Experiment: Antibacterial activity against Bacillus proteus ATCC 13315 measured after 24 hrs by two-fold serial dilution method
Assay type: functional
Settings: ATCC 13315, 24 h
In short: as §1

SMILES	MIC [mg/L]
COc1ccc2cc3[n+](cc2c1OCc1nc2ccccc2n1Cc1ccc(Cl)cc1)CCc1cc2c(cc1-3)OCO2.[Cl-]	8
COc1ccc2cc3[n+](cc2c1OCc1nc2ccccc2n1Cc1ccc([N+](=O)[O-])cc1)CCc1cc2c(cc1-3)OCO2.[Cl-]	32
CCCn1c(COc2c(OC)ccc3cc4[n+](cc23)CCc2cc3c(cc2-4)OCO3)nc2ccccc21.[Cl-]	256
COc1ccc2cc3[n+](cc2c1OCc1nc2ccccc2n1Cc1ccccc1F)CCc1cc2c(cc1-3)OCO2.[Cl-]	128
CCCCCCCCCCCCCCCCCCn1c(COc2c(OC)ccc3cc4[n+](cc23)CCc2cc3c(cc2-4)OCO3)nc2ccccc21.[Cl-]	64

System: Staphylococcus aureus
Experiment: Antibacterial activity against methicillin-resistant Staphylococcus aureus N315 measured after 24 hrs by two-fold serial dilution method
Assay type: functional
Settings: N315, 24 h
In short: as §2

SMILES	MIC [mg/L]
COc1ccc2cc3[n+](cc2c1OCc1nc2ccccc2n1Cc1ccc(Cl)cc1)CCc1cc2c(cc1-3)OCO2.[Cl-]	512
COc1ccc2cc3[n+](cc2c1OCc1nc2ccccc2n1Cc1ccc([N+](=O)[O-])cc1)CCc1cc2c(cc1-3)OCO2.[Cl-]	512
CCCn1c(COc2c(OC)ccc3cc4[n+](cc23)CCc2cc3c(cc2-4)OCO3)nc2ccccc21.[Cl-]	4
COc1ccc2cc3[n+](cc2c1OCc1nc2ccccc2n1Cc1ccccc1F)CCc1cc2c(cc1-3)OCO2.[Cl-]	512
CCCCCCCCCCCCCCCCCCn1c(COc2c(OC)ccc3cc4[n+](cc23)CCc2cc3c(cc2-4)OCO3)nc2ccccc21.[Cl-]	512

System: Candida albicans
Experiment: Antifungal activity against Candida albicans ATCC 76615 measured after 24 hrs by two-fold serial dilution method
Assay type: functional
Settings: ATCC 76615, 24 h
In short: as §1

SMILES	MIC80 [mg/L]
COc1ccc2cc3[n+](cc2c1OCc1nc2ccccc2n1Cc1ccc(Cl)cc1)CCc1cc2c(cc1-3)OCO2.[Cl-]	512
COc1ccc2cc3[n+](cc2c1OCc1nc2ccccc2n1Cc1ccc([N+](=O)[O-])cc1)CCc1cc2c(cc1-3)OCO2.[Cl-]	128
CCCn1c(COc2c(OC)ccc3cc4[n+](cc23)CCc2cc3c(cc2-4)OCO3)nc2ccccc21.[Cl-]	64
COc1ccc2cc3[n+](cc2c1OCc1nc2ccccc2n1Cc1ccccc1F)CCc1cc2c(cc1-3)OCO2.[Cl-]	512
CCCCCCCCCCCCCCCCCCn1c(COc2c(OC)ccc3cc4[n+](cc23)CCc2cc3c(cc2-4)OCO3)nc2ccccc21.[Cl-]	512

System: Aspergillus flavus
Experiment: Antifungal activity against Aspergillus flavus measured after 24 hrs by two-fold serial dilution method
Assay type: functional
Settings: not given
In short: as §1

SMILES	MIC80 [mg/L]
COc1ccc2cc3[n+](cc2c1OCc1nc2ccccc2n1Cc1ccc(Cl)cc1)CCc1cc2c(cc1-3)OCO2.[Cl-]	4
COc1ccc2cc3[n+](cc2c1OCc1nc2ccccc2n1Cc1ccc([N+](=O)[O-])cc1)CCc1cc2c(cc1-3)OCO2.[Cl-]	64
CCCn1c(COc2c(OC)ccc3cc4[n+](cc23)CCc2cc3c(cc2-4)OCO3)nc2ccccc21.[Cl-]	16
COc1ccc2cc3[n+](cc2c1OCc1nc2ccccc2n1Cc1ccccc1F)CCc1cc2c(cc1-3)OCO2.[Cl-]	8
CCCCCCCCCCCCCCCCCCn1c(COc2c(OC)ccc3cc4[n+](cc23)CCc2cc3c(cc2-4)OCO3)nc2ccccc21.[Cl-]	512
